In ChEMBL document CHEMBL4689842, “EUbOPEN Chemogenomics Library wave 1” (2021):

Legend:
HEK-293T = experiment: Multiplex assay against HEK293T; assay type: toxicity, cell-based; conditions: human;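 for Population Tubulin-Different-Phenotype (%): share of the cells with healthy nuclei that show this phenotype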
Outline: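 Imaging took place on a CQ1 microscope at 37°C and 5% CO2 once compound had been added to live cells stained at seeding with Hoechst33342, BioTracker Green Microtubule Cytoskeleton Dye, MitoTracker Red and Annexin V Alexa Fluor 680. CellPathfinder machine-learning gating classed cells as Hoechst high-intensity objects or normal cells, classed normal cells as having healthy, pyknosed or fragmented nuclei, and classed pyknosed cells as mitotic or apoptotic. Tubulin, mitochondrial-mass and membrane-permeability phenotypes are per cents of the healthy-nucleus cells.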

Fibroblast = experiment: Incucyte cell viability with human fibroblast; assay type: toxicity, cell-based; conditions: 10 µM, compound concentration 10 uM; note: filed as whole numbers so only -1 and 0 and 1 occur
[1] = 12 h, 1 µM, compound concentration 1 uM, replicate 1
[2] = 12 h, 1 µM, compound concentration 1 uM, replicate 2
[3] = 12 h, 10 µM, compound concentration 10 uM, replicate 1
[4] = 12 h, 10 µM, compound concentration 10 uM, replicate 2
[5] = 24 h, 1 µM, compound concentration 1 uM, replicate 1
[6] = 24 h, 1 µM, compound concentration 1 uM, replicate 2
[7] = 24 h, 10 µM, compound concentration 10 uM, replicate 1
[8] = 24 h, 10 µM, compound concentration 10 uM, replicate 2
[9] = 48 h, 1 µM, compound concentration 1 uM, replicate 1
[10] = 48 h, 1 µM, compound concentration 1 uM, replicate 2
[11] = 48 h, 10 µM, compound concentration 10 uM, replicate 1
[12] = 48 h, 10 µM, compound concentration 10 uM, replicate 2

SMILES: Nc1ccc(C(=O)Nc2cccc(-c3nc(N4CCOCC4)c4oc5ncccc5c4n3)c2)cn1
- Population Apoptotic (%) (HEK-293T; [1]): 66%
- Population Fragmented Nuclei (%) (HEK-293T; [1]): 24%
- Population Healthy Nuclei (%) (HEK-293T; [1]): 15%
- Population Hoechst High Intensity Objects (%) (HEK-293T; [1]): 19%
- Population Mitochondria Different-Phenotype (%) (HEK-293T; [1]): 94%
- Population Mitotic Cells (%) (HEK-293T; [1]): 33%
- Population Normal (%) (HEK-293T; [1]): 80%
- Population Pyknosed Nuclei (%) (HEK-293T; [1]): 60%
- Population Tubulin-Different-Phenotype (%) (HEK-293T; [1]): 94%
- Population Apoptotic (%) (HEK-293T; [2]): 34%
- Population Fragmented Nuclei (%) (HEK-293T; [2]): 8%
- Population Healthy Nuclei (%) (HEK-293T; [2]): 10%
- Population Hoechst High Intensity Objects (%) (HEK-293T; [2]): 8%
- Population Mitochondria Different-Phenotype (%) (HEK-293T; [2]): 46%
- Population Mitotic Cells (%) (HEK-293T; [2]): 65%
- Population Normal (%) (HEK-293T; [2]): 91%
- Population Pyknosed Nuclei (%) (HEK-293T; [2]): 81%
- Population Tubulin-Different-Phenotype (%) (HEK-293T; [2]): 80%
- Total Cell Count (HEK-293T; [2]): 149
- Population Apoptotic (%) (HEK-293T; [3]): 83%
- Population Fragmented Nuclei (%) (HEK-293T; [3]): 44%
- Population Healthy Nuclei (%) (HEK-293T; [3]): 5%
- Population Hoechst High Intensity Objects (%) (HEK-293T; [3]): 25%
- Population Mitochondria Different-Phenotype (%) (HEK-293T; [3]): 100%
- Population Mitotic Cells (%) (HEK-293T; [3]): 16%
- Population Normal (%) (HEK-293T; [3]): 74%
- Population Pyknosed Nuclei (%) (HEK-293T; [3]): 49%
- Population Tubulin-Different-Phenotype (%) (HEK-293T; [3]): 76%
- Total Cell Count (HEK-293T; [3]): 385
- Population Apoptotic (%) (HEK-293T; [4]): 53%
- Population Fragmented Nuclei (%) (HEK-293T; [4]): 15%
- Population Healthy Nuclei (%) (HEK-293T; [4]): 13%
- Population Hoechst High Intensity Objects (%) (HEK-293T; [4]): 8%
- Population Mitochondria Different-Phenotype (%) (HEK-293T; [4]): 75%
- Population Mitotic Cells (%) (HEK-293T; [4]): 46%
- Population Normal (%) (HEK-293T; [4]): 91%
- Population Pyknosed Nuclei (%) (HEK-293T; [4]): 70%
- Population Tubulin-Different-Phenotype (%) (HEK-293T; [4]): 70%
- Total Cell Count (HEK-293T; [4]): 330
- Population Apoptotic (%) (HEK-293T; [5]): 64%
- Population Fragmented Nuclei (%) (HEK-293T; [5]): 22%
- Population Healthy Nuclei (%) (HEK-293T; [5]): 17%
- Population Hoechst High Intensity Objects (%) (HEK-293T; [5]): 19%
- Population Mitochondria Different-Phenotype (%) (HEK-293T; [5]): 95%
- Population Mitotic Cells (%) (HEK-293T; [5]): 35%
- Population Normal (%) (HEK-293T; [5]): 80%
- Population Pyknosed Nuclei (%) (HEK-293T; [5]): 59%
- Population Tubulin-Different-Phenotype (%) (HEK-293T; [5]): 90%
- Total Cell Count (HEK-293T; [5]): 147
- Population Apoptotic (%) (HEK-293T; [6]): 40%
- Population Fragmented Nuclei (%) (HEK-293T; [6]): 3%
- Population Healthy Nuclei (%) (HEK-293T; [6]): 37%
- Population Hoechst High Intensity Objects (%) (HEK-293T; [6]): 8%
- Population Mitochondria Different-Phenotype (%) (HEK-293T; [6]): 68%
- Population Mitotic Cells (%) (HEK-293T; [6]): 59%
- Population Normal (%) (HEK-293T; [6]): 91%
- Population Pyknosed Nuclei (%) (HEK-293T; [6]): 58%
- Population Tubulin-Different-Phenotype (%) (HEK-293T; [6]): 96%
- Total Cell Count (HEK-293T; [6]): 171
- Population Apoptotic (%) (HEK-293T; [7]): 80%
- Population Fragmented Nuclei (%) (HEK-293T; [7]): 45%
- Population Healthy Nuclei (%) (HEK-293T; [7]): 7%
- Population Hoechst High Intensity Objects (%) (HEK-293T; [7]): 21%
- Population Mitochondria Different-Phenotype (%) (HEK-293T; [7]): 100%
- Population Mitotic Cells (%) (HEK-293T; [7]): 19%
- Population Normal (%) (HEK-293T; [7]): 78%
- Population Pyknosed Nuclei (%) (HEK-293T; [7]): 47%
- Population Tubulin-Different-Phenotype (%) (HEK-293T; [7]): 79%
- Total Cell Count (HEK-293T; [7]): 389
- Population Apoptotic (%) (HEK-293T; [8]): 67%
- Population Fragmented Nuclei (%) (HEK-293T; [8]): 15%
- Population Healthy Nuclei (%) (HEK-293T; [8]): 15%
- Population Hoechst High Intensity Objects (%) (HEK-293T; [8]): 8%
- Population Mitochondria Different-Phenotype (%) (HEK-293T; [8]): 81%
- Population Mitotic Cells (%) (HEK-293T; [8]): 32%
- Population Normal (%) (HEK-293T; [8]): 91%
- Population Pyknosed Nuclei (%) (HEK-293T; [8]): 69%
- Population Tubulin-Different-Phenotype (%) (HEK-293T; [8]): 50%
- Total Cell Count (HEK-293T; [8]): 315
- Population Apoptotic (%) (HEK-293T; [9]): 67%
- Population Fragmented Nuclei (%) (HEK-293T; [9]): 27%
- Population Healthy Nuclei (%) (HEK-293T; [9]): 31%
- Population Hoechst High Intensity Objects (%) (HEK-293T; [9]): 20%
- Population Mitochondria Different-Phenotype (%) (HEK-293T; [9]): 82%
- Population Mitotic Cells (%) (HEK-293T; [9]): 32%
- Population Normal (%) (HEK-293T; [9]): 79%
- Population Pyknosed Nuclei (%) (HEK-293T; [9]): 40%
- Population Tubulin-Different-Phenotype (%) (HEK-293T; [9]): 86%
- Total Cell Count (HEK-293T; [9]): 183
- Population Apoptotic (%) (HEK-293T; [10]): 61%
- Population Fragmented Nuclei (%) (HEK-293T; [10]): 6%
- Population Healthy Nuclei (%) (HEK-293T; [10]): 55%
- Population Hoechst High Intensity Objects (%) (HEK-293T; [10]): 8%
- Population Mitochondria Different-Phenotype (%) (HEK-293T; [10]): 49%
- Population Mitotic Cells (%) (HEK-293T; [10]): 38%
- Population Normal (%) (HEK-293T; [10]): 91%
- Population Pyknosed Nuclei (%) (HEK-293T; [10]): 38%
- Population Tubulin-Different-Phenotype (%) (HEK-293T; [10]): 92%
- Total Cell Count (HEK-293T; [10]): 187
- Population Apoptotic (%) (HEK-293T; [11]): 75%
- Population Fragmented Nuclei (%) (HEK-293T; [11]): 51%
- Population Healthy Nuclei (%) (HEK-293T; [11]): 10%
- Population Hoechst High Intensity Objects (%) (HEK-293T; [11]): 28%
- Population Mitochondria Different-Phenotype (%) (HEK-293T; [11]): 97%
- Population Mitotic Cells (%) (HEK-293T; [11]): 24%
- Population Normal (%) (HEK-293T; [11]): 71%
- Population Pyknosed Nuclei (%) (HEK-293T; [11]): 38%
- Population Tubulin-Different-Phenotype (%) (HEK-293T; [11]): 60%
- Total Cell Count (HEK-293T; [11]): 484
- Population Apoptotic (%) (HEK-293T; [12]): 73%
- Population Fragmented Nuclei (%) (HEK-293T; [12]): 17%
- Population Healthy Nuclei (%) (HEK-293T; [12]): 18%
- Population Hoechst High Intensity Objects (%) (HEK-293T; [12]): 8%
- Population Mitochondria Different-Phenotype (%) (HEK-293T; [12]): 84%
- Population Mitotic Cells (%) (HEK-293T; [12]): 26%
- Population Normal (%) (HEK-293T; [12]): 91%
- Population Pyknosed Nuclei (%) (HEK-293T; [12]): 64%
- Population Tubulin-Different-Phenotype (%) (HEK-293T; [12]): 55%
- Total Cell Count (HEK-293T; [12]): 304
- Growth Rate (Fibroblast; 0 h, replicate number 1, timepoint 0 hours): 0
- Growth Rate (Fibroblast; 6 h, replicate number 1, timepoint 6 hours): 0
- Growth Rate (Fibroblast; 12 h, replicate number 1, timepoint 12 hours): 0
- Growth Rate (Fibroblast; 18 h, replicate number 1, timepoint 18 hours): 0
- Growth Rate (Fibroblast; 18 h, replicate number 2, timepoint 18 hours): 1
- Growth Rate (Fibroblast; 24 h, replicate number 1, timepoint 24 hours): 0
